Legend:
PC-12 [1] = assay: Cytotoxicity against rat PC12 cells at 0.1 to 50 uM after 4 hrs; type: cell-based; conditions: pc-12, 2 days, in the assay text read “after 2 days” for “after 4 hrs”
How it was run: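 MTT viability in PC-12 cells (DSMZ) in DMEM with 10% HS, 5% FBS and pen/strep; 5 × 10^4 cells/mL seeded, 1 h at 37 °C, then MeOH or DMSO stocks diluted in DMEM to 50, 20, 10, 1, 0.1 µM. Cells exposed 2 days at 37 °C, 5% CO2. MTT added for 4 h, SDS lysis overnight, OD 544 nm. Quadruplicate, mean ± SD; 0.2% MeOH/1% DMSO taken as 100% viability.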

PC-12 [2] = assay: Induction of neuritogenic activity in rat PC12 cells assessed as cells with length of one cell diameter at 50 uM after 48 hrs by phase contrast microscope; type: functional
How it was run: (§1)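 PC-12 cells (DSMZ) were primed 5 days in DMEM with 1% HS, 0.5% FBS and 50 ng/mL NGF, then put back in full-serum DMEM. Cells were dispersed through a 21-gauge needle, seeded at 1 × 10^5 cells/mL on collagen-coated wells and allowed 4 h. Compound at final 20 or 50 µM (0.2% MeOH or DMSO) for 48 h; NGF 50 ng/mL control. Phase-contrast scoring of 300 cells in three areas of two wells.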

PC-12 [3] = assay: Induction of neuritogenic activity in rat PC12 cells assessed as round cells without differention at 50 uM after 48 hrs by phase contrast microscope; type: functional; how it was run: as §1
PC-12 [4] = assay: Induction of neuritogenic activity in rat PC12 cells assessed as cells with longer than one cell diameter at 50 uM after 48 hrs by phase contrast microscope; type: functional; how it was run: as §1
PC-12 [5] = assay: Induction of neuritogenic activity in rat PC12 cells assessed as round cells without differention at 20 uM after 48 hrs by phase contrast microscope; type: functional; how it was run: as §1
PC-12 [6] = assay: Induction of neuritogenic activity in rat PC12 cells assessed as cells with length of one cell diameter at 20 uM after 48 hrs by phase contrast microscope; type: functional; how it was run: as §1
PC-12 [7] = assay: Induction of neuritogenic activity in rat PC12 cells assessed as cells with flattened appearance at 50 uM after 48 hrs by phase contrast microscope; type: functional; how it was run: as §1
PC-12 [8] = assay: Induction of neuritogenic activity in rat PC12 cells assessed as cells with flattened appearance at 20 uM after 48 hrs by phase contrast microscope; type: functional; how it was run: as §1

Structure (SMILES) | Activity (PC-12 [1]) | Activity (PC-12 [2]) [%] | Activity (PC-12 [3]) [%] | Activity (PC-12 [4]) [%] | Activity (PC-12 [5]) [%] | Activity (PC-12 [6]) [%] | Activity (PC-12 [7]) [%] | Activity (PC-12 [8]) [%]
CCC(C)/C=C(C)/C=C/C=C/C=C/C(=O)c1c(O)c(-c2ccc(O)cc2)cn(O)c1=O (stereo not drawn) [FARINOSONE B] | Non-toxic |  |  |  |  |  |  | 
CCC(C)/C=C(C)/C=C/C=C/C=C/C(=O)c1c(O)c(-c2ccc(O)cc2)c[nH]c1=O (stereo not drawn) [FARINOSONE A] | Non-toxic | 60 | 30 | 10 | 60 | 40 |  | 
CC(/C=C/C(=O)NC(CO)Cc1ccc(O)cc1)=C\C(C)CC(=O)O (stereo not drawn) [FARINOSONE C] | Non-toxic | 13 | 27 |  | 47 |  | 60 | 53

Reference: ChEMBL document CHEMBL1148946, “Farinosones A-C, neurotrophic alkaloidal metabolites from the entomogenous deuteromycete Paecilomyces farinosus” (J Nat Prod, 2004)
